pEC50: −log10 of the molar value. Activity calls are given as the source filed them. No cut-off for these calls is given here.
What was measured:
[1] = biological target: P2Y purinoceptor 4 (Homo sapiens) (UniProt P51582); test: Agonist activity at P2Y4 receptor expressed in human 1321 cells at 100 uM by calcium mobilization assay; type: functional, cell-based
P2Y purinoceptor 2 [2] = biological target: T1, P2Y purinoceptor 2 (Homo sapiens, UniProt P41231); test: Agonist activity at P2Y2 receptor expressed in human 1321 cells at 100 uM by calcium mobilization assay; type: functional, cell-based
T1 sequence (P41231 whole entry): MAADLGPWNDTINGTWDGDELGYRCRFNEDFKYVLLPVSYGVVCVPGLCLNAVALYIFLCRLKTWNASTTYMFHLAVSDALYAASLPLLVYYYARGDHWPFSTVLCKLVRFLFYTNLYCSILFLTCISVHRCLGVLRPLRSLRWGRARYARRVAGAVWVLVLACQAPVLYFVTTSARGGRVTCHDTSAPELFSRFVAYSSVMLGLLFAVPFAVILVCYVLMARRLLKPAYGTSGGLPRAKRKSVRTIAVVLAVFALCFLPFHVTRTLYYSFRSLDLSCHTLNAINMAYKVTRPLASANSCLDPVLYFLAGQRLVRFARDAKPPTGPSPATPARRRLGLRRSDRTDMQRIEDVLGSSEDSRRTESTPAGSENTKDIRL
Summary of the method: (§1)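 1321N1 human astrocytoma cells expressing the recombinant receptor were loaded with Fluo-3 AM (2.5 µM final) for 60 min at 25 °C. Assay buffer: KCl 10, NaCl 118, CaCl2 2.5, MgCl2 1, HEPES 20, glucose 10 mM, pH 7.4. Cells were washed and then stimulated with compound. Intracellular calcium was read as the change in fluorescence (FLIPR). Values are EC50 in µM. SR means 5–20% of maximal response at the top concentration, usually 100 µM. NR means no response.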

P2Y purinoceptor 6 [3] = biological target: T2, P2Y purinoceptor 6 (Homo sapiens, UniProt Q15077); test: Agonist activity at P2Y6 receptor expressed in human 1321 cells at 100 uM by calcium mobilization assay; type: functional, cell-based; summary of the method: as §1
T2 sequence (Q15077 whole entry): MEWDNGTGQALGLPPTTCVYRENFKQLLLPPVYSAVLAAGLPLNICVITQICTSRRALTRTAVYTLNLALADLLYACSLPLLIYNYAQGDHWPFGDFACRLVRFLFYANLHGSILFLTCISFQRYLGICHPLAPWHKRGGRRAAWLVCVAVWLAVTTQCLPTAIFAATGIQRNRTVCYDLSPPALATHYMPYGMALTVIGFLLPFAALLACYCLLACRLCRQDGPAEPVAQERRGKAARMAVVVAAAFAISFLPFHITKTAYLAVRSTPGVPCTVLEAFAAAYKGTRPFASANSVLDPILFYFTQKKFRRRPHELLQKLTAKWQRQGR

P2Y purinoceptor 1 [4] = biological target: T3, P2Y purinoceptor 1 (Homo sapiens, UniProt P47900); test: Agonist activity at human recombinant P2Y1 receptor expressed in human 1321 cells at 100 uM by calcium mobilization assay; type: functional, cell-based; summary of the method: as §1
T3 sequence (P47900 whole entry): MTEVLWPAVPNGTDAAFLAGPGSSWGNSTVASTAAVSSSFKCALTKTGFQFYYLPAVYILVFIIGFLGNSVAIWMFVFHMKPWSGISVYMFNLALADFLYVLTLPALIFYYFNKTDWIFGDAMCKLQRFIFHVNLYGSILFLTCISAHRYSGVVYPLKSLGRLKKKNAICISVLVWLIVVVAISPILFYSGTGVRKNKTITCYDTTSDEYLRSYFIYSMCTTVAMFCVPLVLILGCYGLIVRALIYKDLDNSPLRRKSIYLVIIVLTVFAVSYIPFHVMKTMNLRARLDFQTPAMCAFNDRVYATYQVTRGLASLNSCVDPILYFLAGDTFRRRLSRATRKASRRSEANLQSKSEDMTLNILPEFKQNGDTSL

P2Y purinoceptor 6 [5] = biological target: T2, P2Y purinoceptor 6; test: Agonist activity at P2Y6 receptor expressed in human 1321 cells by calcium mobilization assay; type: functional, cell-based; summary of the method: as §1
[6] = biological target: P2Y purinoceptor 12 (Homo sapiens) (UniProt Q9H244); test: Antagonist activity at P2Y12 receptor assessed as inhibition of ADP-induced human platelet aggregation by washed platelet assay at 100 uM; type: functional
Chain of P2Y purinoceptor 12 (Homo sapiens) (Q9H244 whole entry): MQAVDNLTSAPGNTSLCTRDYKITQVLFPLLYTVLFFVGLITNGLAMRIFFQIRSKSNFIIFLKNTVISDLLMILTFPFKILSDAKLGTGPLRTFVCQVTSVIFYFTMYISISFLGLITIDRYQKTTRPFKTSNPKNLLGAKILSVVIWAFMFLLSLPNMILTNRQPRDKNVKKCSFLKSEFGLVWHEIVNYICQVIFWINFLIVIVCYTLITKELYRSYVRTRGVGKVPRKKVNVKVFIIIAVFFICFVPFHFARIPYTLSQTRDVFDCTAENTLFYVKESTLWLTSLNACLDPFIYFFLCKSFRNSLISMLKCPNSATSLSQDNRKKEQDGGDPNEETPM
Summary of the method: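 Blood from healthy volunteers was anticoagulated with ACD and spun at 180g for 15 min to give PRP. Platelets were washed three times in HEPES-buffered saline, pH 7.4, with 0.2% BSA and 5 µM PGI2, then resuspended with 0.25 U/mL apyrase. The suspension held 1 mg/mL fibrinogen at 37 °C, stirred at 1000 rpm. Compound (usually 1 nM–100 µM) was added for 2 min, then ADP at EC90 (usually 1–10 µM). Optical aggregation was recorded for 8 min. IC50 came from a four-parameter logistic fit.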

P2Y purinoceptor 2 [7] = biological target: T1, P2Y purinoceptor 2; test: Agonist activity at P2Y2 receptor expressed in human 1321 cells by calcium mobilization assay; type: functional, cell-based
[8] = biological target: P2Y purinoceptor 12 (Homo sapiens) (UniProt Q9H244); test: Antagonist activity at P2Y12 receptor assessed as inhibition of 2-MeS-ADP-induced human platelet aggregation; type: functional
Summary of the method: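 Washed human platelets (ACD-anticoagulated blood, PGI2/apyrase washes) with 1 mg/mL fibrinogen at 37 °C, stirred. Concentration–response curves to 2-MeS-ADP were run alone and with antagonist at 1, 3, 10, 30 or 100 µM. Aggregation was read optically. Schild (Arunlakshana-Schild) analysis gave KB and slope.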

[9] = biological target: P2Y purinoceptor 12 (Homo sapiens) (UniProt Q9H244); test: Reversal of antagonist activity at P2Y12 receptor in human washed platelets pretreated at 50 uM for 3 mins before addition of 2-Me-S-ADP and fibrinogen; type: functional
Summary of the method: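 Washed human platelets were incubated with 50 µM antagonist for 3 min at 37 °C without fibrinogen. One set was then stimulated directly with 2-MeS-ADP plus fibrinogen. The other set was centrifuged once, resuspended in drug-free medium, and then stimulated. Optical aggregation was monitored for 6–8 min.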

P2Y purinoceptor 1 [10] = biological target: T3, P2Y purinoceptor 1; test: Agonist at human recombinant P2Y1 receptor expressed in human 1321 cells by calcium mobilization assay; type: functional, cell-based; summary of the method: as §1

Chain of P2Y purinoceptor 4 (Homo sapiens) (P51582 whole entry): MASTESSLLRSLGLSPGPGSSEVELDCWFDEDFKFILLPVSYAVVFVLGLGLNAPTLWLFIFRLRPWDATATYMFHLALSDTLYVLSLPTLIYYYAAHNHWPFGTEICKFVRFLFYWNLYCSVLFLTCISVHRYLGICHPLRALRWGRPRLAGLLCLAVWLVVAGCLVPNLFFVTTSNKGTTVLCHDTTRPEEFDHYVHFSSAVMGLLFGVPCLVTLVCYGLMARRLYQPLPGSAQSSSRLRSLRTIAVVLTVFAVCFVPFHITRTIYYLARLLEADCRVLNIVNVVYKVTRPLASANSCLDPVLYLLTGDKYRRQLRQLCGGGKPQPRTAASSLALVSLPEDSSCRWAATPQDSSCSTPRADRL

Activity [1]	Activity (P2Y purinoceptor 2 [2])	Activity (P2Y purinoceptor 6 [3])	Activity (P2Y purinoceptor 1 [4])	pEC50 (P2Y purinoceptor 6 [5])	Activity [6]	pEC50 (P2Y purinoceptor 2 [7])	inhibition [6] [%]	Kb [8] [nM]	Activity [9]	pEC50 (P2Y purinoceptor 1 [10])	Compound
inactive	inactive	inactive	inactive	–	–	–	–	–	–	–	CCCCCCNC(=O)Nc1ncnc2c1ncn2[C@@H]1O[C@H](COP(=O)(O)O)C2OC(C#Cc3ccccc3)OC21 (single isomer, unassigned)
inactive	inactive	inactive	inactive	–	–	–	–	–	–	–	O=C(Nc1ccccc1)Nc1ncnc2c1ncn2[C@@H]1O[C@H](COP(=O)(O)O)[C@@H](O)[C@H]1O
–	–	–	inactive	6.40	inactive	4.87	–	–	–	–	O=c1ccn([C@@H]2O[C@H](COP(=O)(O)OP(=O)(O)OP(=O)(O)OC[C@@H]3O[C@H](n4ccc(=O)[nH]c4=O)[C@@H](O)[C@H]3O)[C@@H](O)[C@H]2O)c(=O)[nH]1
inactive	inactive	inactive	inactive	–	–	–	75	–	–	–	Nc1ncnc2c1ncn2[C@@H]1O[C@H](COP(=O)(O)O)[C@H]2O[C@@H](c3ccccc3)O[C@H]21
–	–	> 5%	inactive	–	–	4.84	–	249	Active	–	O=c1ccn([C@@H]2O[C@H](COP(=O)(O)OP(=O)(O)OP(=O)(O)OP(=O)(O)OC[C@@H]3O[C@H](n4ccc(=O)[nH]c4=O)[C@H]4OC(Cc5ccccc5)O[C@H]43)[C@H]3OC(Cc4ccccc4)O[C@H]32)c(=O)[nH]1 (stereo not given in full)
inactive	inactive	inactive	inactive	–	–	–	–	–	–	–	O=C(Nc1ccccc1)Nc1ncnc2c1ncn2[C@@H]1O[C@H](COP(=O)(O)O)C2OC(C#Cc3ccccc3)OC21 (single isomer, unassigned)
inactive	inactive	inactive	inactive	–	–	–	–	–	–	–	O=C(Nc1ccccc1)Nc1ncnc2c1ncn2[C@@H]1O[C@H](COP(=O)(O)O)[C@H]2OC(Cc3ccccc3)O[C@H]21 (stereo not given in full)
inactive	inactive	inactive	inactive	–	–	–	–	–	–	–	CCCCCCNC(=O)Nc1ncnc2c1ncn2[C@@H]1O[C@H](COP(=O)(O)O)C2OC(/C=C/c3ccccc3)OC21 (single isomer, unassigned)
inactive	inactive	inactive	inactive	–	–	–	–	–	–	–	CCNC(=O)Nc1ncnc2c1ncn2[C@@H]1O[C@H](COP(=O)(O)O)C2O[C@H](/C=C/c3ccccc3)OC21 (single isomer, unassigned)
inactive	inactive	inactive	inactive	–	–	–	–	–	–	–	Nc1ncnc2c1ncn2[C@@H]1O[C@H](COP(=O)(O)O)[C@H]2OC(C#Cc3ccccc3)O[C@H]21 (stereo not given in full)
inactive	inactive	inactive	inactive	–	–	–	47	–	–	–	Nc1ncnc2c1ncn2[C@@H]1O[C@H](COP(=O)(O)O)[C@H]2O[C@@H](Cc3ccccc3)O[C@H]21
–	–	–	–	5.01	–	5.03	–	–	–	5.58	O=C(Nc1ccccc1)Nc1ncnc2c1ncn2[C@@H]1O[C@H](COP(=O)(O)OP(=O)(O)O)[C@@H](O)[C@H]1O
inactive	inactive	inactive	inactive	–	–	–	–	–	–	–	CCNC(=O)Nc1ncnc2c1ncn2[C@@H]1O[C@H](COP(=O)(O)O)C2OC(/C=C/c3ccccc3)OC21 (single isomer, unassigned)
inactive	inactive	inactive	inactive	–	–	–	–	–	–	–	CCNC(=O)Nc1ncnc2c1ncn2[C@@H]1O[C@H](COP(=O)(O)O)[C@H]2OC(Cc3ccccc3)O[C@H]21 (stereo not given in full)
inactive	inactive	inactive	inactive	–	–	–	–	–	–	–	CCNC(=O)Nc1ncnc2c1ncn2[C@@H]1O[C@H](COP(=O)(O)O)[C@H]2OC(c3ccccc3)O[C@H]21 (stereo not given in full)
inactive	inactive	inactive	inactive	–	–	–	–	–	–	–	O=C(Nc1ccccc1)Nc1ncnc2c1ncn2[C@@H]1O[C@H](COP(=O)(O)O)C2OC(/C=C/c3ccccc3)OC21 (single isomer, unassigned)
inactive	inactive	inactive	inactive	–	–	–	–	–	–	–	CCCCCCNC(=O)Nc1ncnc2c1ncn2[C@@H]1O[C@H](COP(=O)(O)O)[C@H]2OC(Cc3ccccc3)O[C@H]21 (stereo not given in full)
–	–	inactive	–	–	–	4.86	–	–	–	5.36	Nc1ncnc2c1ncn2[C@@H]1O[C@H](COP(=O)(O)OP(=O)(O)O)[C@H]2O[C@@H](Cc3ccccc3)O[C@H]21
inactive	inactive	inactive	inactive	–	–	–	–	–	–	–	Nc1ncnc2c1ncn2[C@@H]1O[C@H](COP(=O)(O)O)[C@H]2OC(/C=C/c3ccccc3)O[C@H]21 (stereo not given in full)
inactive	inactive	inactive	inactive	–	–	–	–	–	–	–	O=C(Nc1ncnc2c1ncn2[C@@H]1O[C@H](COP(=O)(O)O)C2OC(Cc3ccccc3)OC21)NC1CCCC1 (single isomer, unassigned)
–	inactive	–	inactive	6.81	–	–	–	–	–	–	O=c1ccn([C@@H]2O[C@H](COP(=O)(O)OP(=O)(O)OP(=O)(O)OC[C@@H]3O[C@H](n4ccc(=O)[nH]c4=O)[C@@H](O)[C@H]3O)[C@H]3OC(Cc4ccccc4)O[C@H]32)c(=O)[nH]1 (stereo not given in full)
–	–	–	inactive	4.52	–	7.01	44	–	–	–	CCCC1O[C@@H]2[C@H](O1)[C@@H](COP(=O)(O)OP(=O)(O)OP(=O)(O)OP(=O)(O)OC[C@@H]1O[C@H](n3ccc(=O)[nH]c3=O)[C@@H](O)[C@H]1O)O[C@H]2n1ccc(=O)[nH]c1=O (stereo not given in full)
–	–	inactive	–	–	–	7.14	63	–	–	6.37	Nc1ncnc2c1ncn2[C@@H]1O[C@H](COP(=O)(O)OP(=O)(O)OP(=O)(O)OP(=O)(O)OC[C@@H]2O[C@H](n3cnc4c(N)ncnc43)[C@@H](O)[C@H]2O)[C@@H](O)[C@H]1O
–	–	–	inactive	4.73	inactive	–	–	–	–	–	O=c1ccn([C@@H]2O[C@H](COP(=O)(O)OP(=O)(O)OP(=O)(O)OP(=O)(O)OC[C@@H]3O[C@H](n4ccc(=O)[nH]c4=O)[C@@H](O)[C@H]3O)[C@@H](O)[C@H]2O)c(=O)[nH]1

From ChEMBL document CHEMBL1141591, “Lipophilic modifications to dinucleoside polyphosphates and nucleotides that confer antagonist properties at the platelet P2Y12 receptor” (J Med Chem, 2008)
